Data on 20 compounds can be found in ChEMBL document CHEMBL4715756, “Nitrotriazole-based acetamides and propanamides with broad spectrum antitrypanosomal activity” (Eur J Med Chem, 2016).

For orientation: pKa means the negative logarithm of the acid dissociation constant. A higher pKa goes with a weaker acid or stronger base. In general, IC50 refers to the midpoint of a concentration-inhibition curve.

Activity calls are given as the source filed them. The rule behind the calls is not given here.

Data set [1] is described as follows: Toxicity in Trypanosoma cruzi Brazil trypomastigotes expressing firefly luciferase infected BALB/c mouse assessed as healthy appearance at 13 mg/kg, ip measured after 5 to 10 days. The data set is classed as organism-based. Particulars: in vivo, time 5-10 day. An outline of the steps:
(§1)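 Balb/c mice, 5 weeks old, infected with 10^5 luciferase-expressing Brazil-strain T. cruzi trypomastigotes. From 4 days post-infection, mice were dosed i.p. at 13 mg/kg/day for 10 days in 2% methylcellulose + 0.5% Tween 80 vehicle, 5 mice/group. Animals were observed over treatment, with imaging after 5 and 10 days of dosing.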

The test system of data set [2] is Trypanosoma cruzi. Put plainly: Anti-chagasic activity against Trypanosoma cruzi Brazil trypomastigotes expressing firefly luciferase infected in BALB/c mouse assessed as reduction in parasitemia at 13 mg/kg/day, ip measured after 10 days by bioluminescence assay. Particulars: time 10.0 day. The format is functional, organism-based.
The subject of data set [3] is Trypanosoma brucei rhodesiense. As to the kind of experiment: Substrate activity at Trypanosoma brucei rhodesiense recombinant His-tagged type 1 nitroreductase assessed as enzyme specific activity using NADH at 100 uM by spectrophotometrically. An outline of the steps: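 Purified recombinant his-tagged TbNTR. Each nitrotriazole substrate at 100 µM with NADH 100 µM. NADH oxidation followed spectrophotometrically at 340 nm. Specific activity given as nmol NADH oxidized min^-1 mg^-1 protein, mean of three experiments ± SD.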

Data set [4] in a line: Toxicity in Trypanosoma cruzi Brazil trypomastigotes expressing firefly luciferase infected BALB/c mouse assessed mortality at 13 mg/kg, ip measured after 5 to 10 days. The format is organism-based. Particulars: in vivo, time 5-10 day. The method in brief:
as §1

Data set [5] can be described thus: Dissociation constant, pKa of the compound.
Data set [6] can be described thus: in vitro. Particulars: rat, L6 cells versus Leishmania donovani MHOM/ET/67/L82.
For data set [7], the system named is Trypanosoma cruzi. As to the kind of experiment: Anti-chagasic activity against Trypanosoma cruzi Brazil trypomastigotes expressing firefly luciferase infected in BALB/c mouse assessed as reduction in parasitemia at 13 mg/kg/day, ip measured after 5 days by bioluminescence assay. The format is functional, organism-based. Particulars: time 5.0 day.
Data set [8] relates to Trypanosoma cruzi. Put plainly: Anti-chagasic activity against Trypanosoma cruzi Brazil trypomastigotes expressing firefly luciferase infected in BALB/c mouse assessed as reduction in parasitemia at 15 mg/kg/day, ip measured after 5 days by bioluminescence assay. Particulars: time 5.0 day. The format is functional, organism-based.
The subject of data set [9] is Trypanosoma cruzi. Put plainly: Anti-chagasic activity against Trypanosoma cruzi Brazil trypomastigotes expressing firefly luciferase infected in BALB/c mouse assessed as reduction in parasitemia at 15 mg/kg/day, ip measured after 10 days by bioluminescence assay. The data set is classed as functional, organism-based. Particulars: time 10.0 day.
Data set [10] concerns Trypanosoma cruzi. Put plainly: Trypanocidal activity against Trypanosoma cruzi Tulahuen C4 amastigotes infected in rat L6 cells in vitro.
A short description of data set [11]: in vitro. Particulars: rat.
A short description of data set [12]: in vitro. Particulars: rat, L6 cells versus Trypanosoma cruzi Tulahuen C4.
Data set [13] can be described thus: Toxicity in Trypanosoma cruzi Brazil trypomastigotes expressing firefly luciferase infected BALB/c mouse assessed toxic symptoms at 15 mg/kg, ip measured after 5 to 10 days. The data set is classed as organism-based. Particulars: in vivo, time 5-10 day. The method in brief:
(§2)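 Same infected Balb/c model: luciferase T. cruzi, 10^5 trypomastigotes. Daily i.p. dosing for 10 days from day 4 post infection at 13 or 15 mg/kg/day, in 2% methylcellulose + 0.5% Tween 80, 5 mice/group. Mice observed for general health and deaths over the treatment period.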

A short description of data set [14]: Toxicity in Trypanosoma cruzi Brazil trypomastigotes expressing firefly luciferase infected BALB/c mouse assessed toxic symptoms at 13 mg/kg, ip measured after 5 to 10 days. Particulars: in vivo, time 5-10 day. The data set is classed as organism-based. An outline of the steps: as §2

Take `O=C(CCn1cnc([N+](=O)[O-])n1)Nc1ccc(Oc2ccc(Cl)cc2)cc1`: the figures for the Activity entry in [1] and in data set [4] were “Toxic” and “Non-Toxic”, respectively. Besides, the outcome (in the data set on Trypanosoma cruzi [2]; in data set [3]; in the data set with Trypanosoma cruzi [7]) was Active. For the same compound, the pKa in [5] is 14.5. Moreover, the selectivity ratio in “in vitro [6]” was 15.

As to `O=C(Cn1ccnc1[N+](=O)[O-])NCc1ccccc1`, the outcome with Trypanosoma cruzi [8] and in the data set on Trypanosoma cruzi [9] was Active.

Take `O=C(Cn1cnc([N+](=O)[O-])n1)Nc1cccc(-c2ccccc2)c1`: the 50% inhibitory concentration (IC50) in the data set with Trypanosoma cruzi [10] worked out at 179 nM.

On to `O=C(Cn1cnc([N+](=O)[O-])n1)Nc1ccc(Oc2ccccc2)cc1`, for which, in the data set “in vitro [11]”, the selectivity ratio was 34. Also, in data set [5], the pKa amounted to 13.3.

As for `O=C(Cn1cnc([N+](=O)[O-])n1)Nc1cc(-c2ccc(Cl)cc2)no1`, in [3], the outcome was Active.

Turning to `O=C(Cn1cnc([N+](=O)[O-])n1)Nc1ccc(Oc2ccc(Cl)cc2)cc1`, the selectivity ratio in the data set “in vitro [11]” was determined as 22. The compound also had an IC50 in the data set with Trypanosoma cruzi [10] of 8 nM. In data set [5], this compound returned a pKa of 13.6.

Regarding `O=C(CCn1cnc([N+](=O)[O-])n1)Nc1cccc(-c2ccccc2)c1`, the outcome in data set [3] was Active. In [5], this compound came in with a pKa of 14.

As for `O=C(Cn1cnc([N+](=O)[O-])n1)Nc1ccc(Oc2ccc(F)cc2)cc1`, in “in vitro [11]”, the selectivity ratio came to 35. For the same compound, in data set [5], the pKa was 13.6.

For `O=C(CCn1cnc([N+](=O)[O-])n1)Nc1ccc(Oc2ccccc2)cc1`, the outcome in [3] was Active. For the same compound, the pKa in data set [5] came out at 14.5. For the same compound, the selectivity ratio in “in vitro [6]” stood at 13.5.

Regarding `CN(C(=O)Cn1cnc([N+](=O)[O-])n1)c1ccc(C(F)(F)F)cc1`, the selectivity ratio in the data set “in vitro [11]” and in the data set “in vitro [6]” was 6.8 each time.

In the case of `O=C(CCn1cnc([N+](=O)[O-])n1)Nc1cc(-c2ccc(F)cc2)on1`, the selectivity ratio in “in vitro [11]” was over 201. In [5], the pKa is 11.2.

With `CN(C(=O)Cn1ccnc1[N+](=O)[O-])c1ccc(C(F)(F)F)cc1`, the selectivity ratio in the data set “in vitro [12]” is 3.8.

Turning to `O=C(Cn1cnc([N+](=O)[O-])n1)Nc1cccc(OCc2ccccc2)c1`, the selectivity ratio in “in vitro [12]” is 575; in “in vitro [11]”, 14.1; in “in vitro [6]”, 20.3. 119 nM corresponded to half-maximal inhibition with Trypanosoma cruzi [10] (IC50). The compound further displayed a pKa in [5] of 12.8.

Regarding `O=C(CCn1cnc([N+](=O)[O-])n1)Nc1cccc(OCc2ccccc2)c1`, in data set [3], the result was Active. Moreover, in data set [5], the pKa came out at 14.

Consider `O=C(CCn1cnc([N+](=O)[O-])n1)Nc1cc(-c2ccc(Cl)cc2)no1`, for which the result in data set [3] was Active. In data set [5], this compound returned a pKa of 9.14.

Take `N#Cc1ccc(-c2ccc(NC(=O)CCn3cnc([N+](=O)[O-])n3)cc2)cc1`: in data set [13], the Activity result is recorded as “Non-Toxic”. Further, the outcome in the data set with Trypanosoma cruzi [8] and with Trypanosoma cruzi [9] was Active. Moreover, the pKa in data set [5] turned out to be 14.1.

Take `O=C(Cn1cnc([N+](=O)[O-])n1)Nc1cc(-c2ccc(F)cc2)on1`: in data set [3], the outcome was Active. Also, the pKa in [5] came to 11.

On to `O=C(Cn1cnc([N+](=O)[O-])n1)NCc1ccc(C(F)(F)F)cc1`, for which the results for the selectivity ratio in the data set “in vitro [12]”, in “in vitro [11]” and in “in vitro [6]” were 133, 20 and 12, respectively. In addition, in data set [5], the pKa amounted to 12.7.

Turning to `O=C(CCn1cnc([N+](=O)[O-])n1)Nc1ccc(Oc2ccc(F)cc2)cc1`, the result (in the data set with Trypanosoma cruzi [2]; in data set [3]; in the data set on Trypanosoma cruzi [7]) was Active. Besides, the pKa in data set [5] stood at 14.5. The Activity result in [14] is recorded as “Non-Toxic”.

As for `N#Cc1ccc(-c2ccc(NC(=O)Cn3cnc([N+](=O)[O-])n3)cc2)cc1`, the selectivity ratio in the data set “in vitro [12]” came to 1190; in the data set “in vitro [11]”, 490. Besides, in the data set with Trypanosoma cruzi [10], the IC50 amounted to 138 nM. The pKa in data set [5] turned out to be 13.2.
